# Screening results as filed in PubChem BioAssay.
# Most compounds without a hit are left out; they make up all but 3% or so of the library.
# MEKK3 PB1 HTS = raises or lowers MEK5 binding to the human MEKK3 PB1 domain; bead-based flow cytometry, Alexa488-MEK5 binding to MEKK3; actives lie on both sides; 0 = blocked by unlabeled MEK5, 100 = vehicle; binding response (% of control), % at 10 µM; hit rate 1.4% among 290,000; AID 1529;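 active means binding response more than 3 SD above or below the average of its plate-row segment, actives on both sides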;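 further: Alexa488 bead fluorescence after subtracting the streptavidin-only scavenger bead signal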
# Target sequence (Q99759 whole entry, looked up, the tested form may be a part): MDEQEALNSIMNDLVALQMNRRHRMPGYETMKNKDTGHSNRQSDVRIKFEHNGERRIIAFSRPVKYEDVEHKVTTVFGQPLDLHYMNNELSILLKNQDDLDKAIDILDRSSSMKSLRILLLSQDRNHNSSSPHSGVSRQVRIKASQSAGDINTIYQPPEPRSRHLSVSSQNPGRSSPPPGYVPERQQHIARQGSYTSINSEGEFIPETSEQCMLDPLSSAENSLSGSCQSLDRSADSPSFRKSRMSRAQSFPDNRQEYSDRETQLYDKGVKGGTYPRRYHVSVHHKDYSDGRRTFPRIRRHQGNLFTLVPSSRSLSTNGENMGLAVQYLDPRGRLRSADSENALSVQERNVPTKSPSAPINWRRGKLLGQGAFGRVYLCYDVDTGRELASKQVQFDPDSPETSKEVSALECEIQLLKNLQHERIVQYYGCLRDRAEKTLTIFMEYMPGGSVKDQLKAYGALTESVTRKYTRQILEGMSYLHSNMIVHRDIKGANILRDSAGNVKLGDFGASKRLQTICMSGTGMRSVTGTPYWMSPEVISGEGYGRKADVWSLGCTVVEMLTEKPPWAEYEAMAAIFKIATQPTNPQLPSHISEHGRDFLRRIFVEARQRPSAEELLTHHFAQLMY
# Apaf1 inhib = blocks human Apaf-1 apoptosome activity | hit rate 0.71% among 330,000 | inhibition, % at 20 µM | reconstituted apoptosome caspase-3 activity, DEVD-Rh110 fluorescence | AID 489030; active means inhibition of at least 40% at 20 µM;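 further: plate controls were DMSO wells for no effect and DEVD-CHO caspase inhibitor wells for full effect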
#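 System: Apoptosome proteins | Medium: Hepes pH 7.5 with detergent and BSA | Also added: Cytochrome c trigger plus (Z-DEVD)2-Rh110 caspase-3 substrate | Incubation: 30 min compound preincubation, 50 min activation, room temperature | Detection: Rhodamine 110 fluorescence at Ex 480/Em 540 nm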
# MEKK2 WT-MEK5 = raises or lowers MEK5 binding to wildtype human MEKK2 PB1 domain. binding response (% of control), % at 10 µM. hit rate 1.1% among 290,000. Q9Y2U5. bead flow cytometry, Alexa488-MEK5 binding to MEKK2 WT; actives lie on both sides. AID 1531; in the data active means binding response below about 67% or above about 130%
# MEKK2mut PB1 HTS = signal of MEK5 binding to mutant human MEKK2 PB1 domain; hit rate 0.35% among 290,000; bead flow cytometry, Alexa488-MEK5 binding to MEKK2 mutant; percent response, % at 10 µM; in the data active means percent response above about 24%, passing the limit was not always enough
# UBC13 inh = inhibitors of human UBC13 polyubiquitin chain formation. hit rate 0.47% among 330,000. inhibition, % at 20 µM. TR-FRET. P61088; in the data active means inhibition above about 45%, passing the limit was not always enough
# UCH37 inh = inhibitors of human deubiquitinating enzyme UCH37; purified proteasome/UCH37, Ub-AMC cleavage fluorescence; inhibition, % (no concentration beside the values); hit rate 0.33% among 330,000;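 active means mean inhibition over replicate wells above about 20%, limit read from the data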;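 further: 0% = compound-free wells with enzyme and 100% = wells lacking proteasome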
#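 Material: human UCH37 enzyme supplied as purified proteasome complex. Measure: % inhibition of Ub-AMC cleavage fluorescence. Medium: pH 7.4 Tris-HCl (50 mM) with ovalbumin, ATP-MgCl2, DTT. Times: 30 min preincubation with enzyme, 25 min cleavage at room temperature. Detection: AMC fluorescence intensity at 355/460 nm.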
# * = called active by the depositor; . = no result shown; [ ] = dose if it differs, or a comment.
SMILES,MEKK3 PB1 HTS,Apaf1 inhib,MEKK2 WT-MEK5,MEKK2mut PB1 HTS,UBC13 inh,UCH37 inh
CCCCn1c(NC(=O)c2ccc(F)cc2)c(C#N)c2nc3ccccc3nc21,.,95*,.,.,-19,.
COc1ccc(C2CC(=O)Oc3c(C(CCN4CCN(c5ccccc5)CC4)c4ccc(N(C)C)cc4)c(OC)cc(OC)c32)cc1 (centres undefined),98,25,117,7,-8,-1
Cc1ccsc1/C=C(\CC(=O)O)c1nc2ccccc2o1,103,-1,110,8,-6,14
CC(C)(C)[C@@H]1CCC(=O)N(CC[C@H](N=[N+]=[N-])c2ccccc2)CC1,100,25,95,-3,-10,28*
Cc1ccc(-n2ncc3c2CCCC3NC(=O)CCc2cnn(C)c2)cc1C (centres undefined),104,-12,108,8,-6,1
O=C(N/C=C/c1ccco1)Nc1cccc(Cl)c1,127,-4,22*,45,1,-3
COc1cccc(NC(=O)c2cc(C(=O)Nc3cccc(OC)c3)n(C)n2)c1,104,41*,108,7,4,4
COc1ccc(NC(=O)CCCCCN2C(=O)c3cccc([N+](=O)[O-])c3C2=O)c(OC)c1,100,41*,98,7,-1,0
Fc1ccccc1SCc1nnc(-c2ccccc2Br)o1,98,4,94,-5,12,32*
COc1cc(/C=C2\SC(=S)N(NC(=O)c3ccncc3)C2=O)ccc1O,93,1,-3.0*,16,-86,16
CN1CCN(C(=S)c2cn(CCOc3ccccc3F)c3ccccc23)CC1,102,12,-9.0*,4,17,2
CC12COC3(C(=O)Nc4ccc(F)cc4)CC1CCC32C (centres undefined),106,-2,111,21,-1,1
CCN1C(=O)C2(C(C#N)=C(N)Oc3n[nH]c(COC)c32)c2ccccc21 (centres undefined),99,-17,98,-1,1,0
COC(=O)C1=C[C@@H](C(=O)OC)[C@@H]2C3=C(C(=O)[C@]2(CC(C)C)NC(=O)c2ccccc2)[C@H](C)n2c(=O)n(-c4ccccc4)c(=O)n2[C@@H]3C1,109,-7,105,5,-1,0
CC1(c2nnc(Cc3ccccc3)o2)CC(c2ccncc2)=NO1 (centres undefined),105,1,101,3,-1,21*
O=C(NN=Cc1ccoc1)c1ccc(Cl)cc1,.,.,.,.,.,3
CC1(C)CC(=O)C=C(c2ccc(F)cc2OCc2ccccc2)C1,.,16,.,.,23,-1
CCOC(=O)C1CCCN(c2cc(NCCCO)c([N+](=O)[O-])c3nonc23)C1 (centres undefined),107,40*,102,-1,-18,14
Cc1cccc(CN2C(=O)c3ccccc3S(=O)(=O)c3ccc(C(=O)NCCCN4CCCC4)cc32)c1,106,21,141*,15,14,2
Cc1cccc2sc(N(CCCN(C)C)C(=O)CCc3ccccc3)nc12,103,13,126,24,29,3
COc1cccc(NC(=O)c2ccc(NC(C)=O)cc2)c1,97,15,98,-2,0,26*
O=C1NC2=C(CCc3ccccc32)C(c2ccc(Br)cc2)N1 (centres undefined),63,69*,67,-6,-15,-51
CCNc1nc(NCC)n2c(SCC(=O)O)nnc2n1,101,14,103,7,4,34*
CCOc1ccc(C(=O)NCc2ccncc2)cc1,100,7,106,1,-3,3
CCCCN(CCCC)c1ncnc2nc[nH]c12,123,-1,102,0,29,3
SMILES,MEKK3 PB1 HTS,Apaf1 inhib,MEKK2 WT-MEK5,MEKK2mut PB1 HTS,UBC13 inh,UCH37 inh
COc1cccc(C=NNC(=O)c2c(C)nc3ccc(Br)cn23)c1O,.,.,.,.,.,46*
Cc1c(C(=O)Nc2ccc(Cl)cc2)c2ccccn2c1C(=O)c1ccc([N+](=O)[O-])cc1,107,3,101,0,-41,5
OCCCNCc1ccc(N(c2ccccc2)c2ccccc2)cc1,105,15,141*,33*,13,-1
CCc1ccc(S(=O)(=O)N=C2C=C(Sc3ncn[nH]3)C(=O)c3ccccc32)cc1,.,.,.,.,.,80*
C[C@H](NC(=O)OC(C)(C)C)C(=O)NCC1CCC(C(=O)N[C@@H](Cc2ccccc2)C(=O)O)CC1 (some centres undefined),97,-2,94,-6,-7,5
COc1ccc(C(=O)Nn2c(SCC(=O)c3ccccc3)nc3ccccc3c2=O)cc1,.,14,.,.,83*,2
CCCN1/C(=C2/SC(=S)N(CC)C2=O)C=Cc2ccccc21,102,20,99,1,-252,4
O=C(NCCO)Nc1ccc2nc(-c3ccco3)c(-c3ccco3)nc2c1,87,71*,79,-10,45,.
Cn1c(CNC(=O)C(Cc2ccccc2)NC(=O)c2ccccc2)cc(=O)n(C)c1=O (centres undefined),101,-8,101,0,-9,4
CS(=O)(=O)Nc1cccc(C2=NN(S(C)(=O)=O)C(c3ccccc3)C2)c1 (centres undefined),104,6,23*,37,3,4
Cc1c(NC(=O)c2cnc(Cl)c(Cl)c2)c(=O)n(-c2ccccc2)n1C,50*[inhibitor],7,46*[inhibitor],-19,4,5
CCOC(=O)C1CCN(Cc2cn[nH]c2-c2ccc(C)cc2)CC1,124,-4,129,23,8,1
Cc1cc(C)cc(-n2c(C)c3c(C)nnc(C)c3c2C)c1,101,11,105,0,13,.
CCOC(=O)C1CCN(C2=C(NS(=O)(=O)c3ccc(Cl)cc3)C(=O)c3ccccc3C2=O)CC1,103,14,97,2,-46,9
CCOc1ccc(C(Nc2cccnc2)c2cc(Cl)c3cccnc3c2O)cc1 (centres undefined),97,32,85,-10,-33,22*
CC(=NNS(=O)(=O)c1ccc(C(C)(C)C)cc1)c1ccccc1,.,.,.,.,.,0
O=C(Nc1ccccc1)Nc1ccc(Br)cc1F,99,0,112,9,8,3
N#CC1=C2SCN(Cc3ccccc3)CN2C(=O)CC1c1ccc2c(c1)OCO2 (centres undefined),101,7,101,-8,-4,6
COCC(=O)N(Cc1cc2ccc(C)c(C)c2n2nnnc12)C1CCCC1,102,14,98,0,-6,2
CC(=O)Nc1ccccc1N(CC(O)Cn1c2ccccc2c2ccccc21)S(=O)(=O)c1ccc(C)cc1 (centres undefined),138*,10,106,0,-4,-1
Cc1cccc(NC(=O)CN2C(=O)S/C(=C\c3ccc(O)c([N+](=O)[O-])c3)C2=O)c1,103,6,100,0,-46,16
